Reference: ChEMBL document CHEMBL4513216, “Probing the Open Global Health Chemical Diversity Library for Multistage-Active Starting Points for Next-Generation Antimalarials” (ACS Infect Dis, 2020)

Experiment: Toxicity liver stage against HepG2, at 10uM
Type: cell-based
Set-up: test concentration 10 uM, cell line HepG2-A16-CD81EGFP
Conditions: human, HepG2-A16-CD81EGFP cells; read-out: INHIBITION
Method in brief: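 Uninfected HepG2-A16-CD81EGFP cells, 3 × 10^3 per well, 1536-well, plated on prespotted compound at 10 μM final, parasite-free screening media added to match infected plates; puromycin 10 μM positive, DMSO 0.5% negative; run in parallel with 48 h PbLuc assay at 37 °C, 5% CO2; viability by CellTiter-Glo luminescence, normalized to controls.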

Row | Compound | cytotoxicity at 10 µM [%]
1 | CC(=O)N1CC[C@H]2CC(=O)N(CCc3c[nH]cn3)CC[C@H]2C1 | -2.77
2 | CCNC(=O)O[C@H]1COCCN(c2nc3ccccc3s2)C1 | -3.04
3 | Cc1ccc(C)c(-n2ncc(C(=O)N(C)CCc3ccccn3)c2N)c1 | -1.57
4 | Cc1nn(-c2ccc(C(=O)O)cc2)c2c1C(c1cccs1)SCC(=O)N2 (stereo not drawn) | -0.607
5 | COc1ccccc1OCC(=O)NCC(C)(O)C1CC1 (stereo not drawn) | -0.419
6 | CC(C)(C)C(O)CCNC(=O)c1ccc(F)cc1Cl (stereo not drawn) | 0.0701
7 | O=C(c1ccnnc1)N1CC[C@@H](O)[C@@H]1Cc1ccccc1 | 5.03
8 | Cn1nccc1-c1ccc2nc(C3CCNCC3)nn2c1 | 10.3
9 | O=C(c1ccoc1)N1CCc2ncc(Cn3cccn3)n2CC1 | 6.9
10 | Cc1cnc(C(=O)N2CCC3(CC2)CC(c2ccncc2)C(=O)N3)cn1 (stereo not drawn) | 9.14
11 | CC(C)NC(=O)N1CCN(S(C)(=O)=O)CC2(CNC(=O)C2)C1 (stereo not drawn) | 8.71
12 | Cc1csc([C@@H]2C[C@@H]3CCN(Cc4cnn(C)c4)C[C@H]3O2)n1 | -4.87
13 | Cn1cc(CN2CCC3(CCCN(Cc4ccccn4)C3)CC2)cn1 | -6.54
14 | O=C(Cn1nc(C(F)(F)F)c(Cl)c1C1CC1)NN1CCOCC1 | 5.01
15 | CC(CN1CCOCC1)n1cncc1-c1cnn(Cc2ccccc2)c1 (stereo not drawn) | 6.33
16 | CS(=O)(=O)N1CC(c2ccnc(Nc3ccccn3)n2)C1 | 13.8
17 | Fc1ccccc1Oc1nccnc1C1CCCN(C2CCOCC2)C1 (stereo not drawn) | -9.4
18 | c1c[nH]c(CN2CCCC(Cc3ccc(NC4CCCC4)nn3)C2)n1 (stereo not drawn) | -3.95
19 | Cc1cc(CCC2CN(CC3(O)CCCCC3)CCO2)ncn1 (stereo not drawn) | 2.97
20 | O=C(c1cc[nH]n1)N1CCC(c2cc(Nc3ccccn3)n[nH]2)CC1 | -37.1
21 | OCCN1CCCC(c2nccnc2Oc2ccccc2)C1 (stereo not drawn) | -25.5
22 | Cc1nn(C)cc1C(=O)N1CCCC(n2nnc3cc(F)ccc32)C1 (stereo not drawn) | -11
23 | Cc1ccc(=O)n(CC2(O)CCN(Cc3cnn(C)c3)CC2)n1 | 3.12

Row | Compound | cytotoxicity at 10 µM [%]
24 | Cc1ccc(CN(C)C(=O)c2cc3c(c(S(N)(=O)=O)c2)CCC3)o1 | -52.5
25 | COc1cc(NCC(=O)NC(C)(C#N)C(C)C)cc(OC)c1OC (stereo not drawn) | -7.33
26 | Cc1cc(N(C)C)nc(N(C)Cc2csc(C)n2)n1 | 7.06
27 | CC(Cc1ccco1)NS(=O)(=O)N1CCCCC1 (stereo not drawn) | -0.867
28 | Cc1nc(C)n(CC2CCCN2Cc2cn3ccccc3c2C#N)n1 (stereo not drawn) | 2.8
29 | N#Cc1ccc(Cn2cncn2)c(F)c1 | -1.49
30 | Cc1ccc(CN(C)C(=O)NCC(C)(C)S(C)(=O)=O)s1 | 15.6
31 | NC1(c2nc(-c3cccs3)cc(=O)[nH]2)CCCCC1 | 6.03
32 | N#CCCN(CC1CCOC1)S(=O)(=O)c1cccc(Cl)c1 (stereo not drawn) | 3.81
33 | N#Cc1cc(F)ccc1NCC1CCS(=O)(=O)CC1 | 2.02
34 | NCC1(CN2CCOCC2)CCCCC1 | 3.23
35 | COC(=O)C1CCN(C(=O)Cn2nc(C)nc2-c2ccccc2)CC1 | -0.159
36 | Cc1cnn(CCNCC(=O)N2CCN(c3ccccc3)CC2)c1 | -6.74
37 | CCC(=O)NCc1ccccc1Cn1ccnc1 | -1.21
38 | COc1c(CNCc2ccccc2CO)c(C)nn1C | 1.04
39 | CC(C)c1nn(C)c(N(C)C)c1CNCc1cccnc1 | -4.6
40 | CC(C)COCCC(=O)Nc1ccc2oc(=O)n(CCN(C)C)c2c1 | -7.59
41 | c1cncc(CN(Cc2ccc3c(c2)OCCO3)CC2CCCO2)c1 (stereo not drawn) | 1.22
42 | CC1CCN(C)c2ccccc2N1C(=O)c1ccc(=O)n(C)c1 (stereo not drawn) | -0.117
43 | Cc1ncccc1C(=O)Nc1cccc2c1C(=O)NC2 | 1.85
44 | Nc1nccnc1C(=O)N1CCN(Cc2cccc3ccccc23)CC1 | -108
45 | CCOc1ccc(C(F)(F)F)cc1NC(=O)N1CCC(C(N)=O)CC1 | 0.425
46 | CC(C)COC(C)C(=O)N1CCCCCC1 (stereo not drawn) | 1.31

Row | Compound | cytotoxicity at 10 µM [%]
47 | OCCOc1cc(F)ccc1NCc1nc(-c2ccoc2)no1 | -46.9
48 | N#CCCNC(=O)CN1CCC(c2cc3ccccc3[nH]2)CC1 | 0.91
49 | CNC(=O)Cn1nnc(-c2cc3ccccc3o2)n1 | 5.65
50 | CC(C)c1cc(C(=O)NCC(O)C2CCOCC2)nn1C(C)(C)C (stereo not drawn) | -9.55
51 | Cn1cc(NC(=O)Cc2ccccc2Br)cc1C(N)=O | -1
52 | O=C(COCC1CC1)Nc1ncccc1I | 22.5
53 | CCOc1ncccc1NC(=O)N1CCC(n2cncn2)CC1 | 6.64
54 | CS(=O)(=O)CCOCCNc1ccc(Br)cn1 | -4.71
55 | O=C(c1c(O)cc(F)cc1F)N1CCc2cnccc21 | -4.18
56 | COCCOc1ccc(F)cc1NCc1nc2ccccc2n1C | 6.29
57 | Cn1c(SCC2OCCc3ccccc32)n[nH]c1=O (stereo not drawn) | -5.76
58 | CCc1nc(NS(=O)(=O)c2ccc(F)cc2C)no1 | -10.9
59 | Cc1nccc(CNC(=O)NCCOc2ccc(F)c(F)c2)n1 | -17
60 | CC(NC1CCN(CCS(C)(=O)=O)CC1)c1ccc(Cl)cc1 (stereo not drawn) | -6.51
61 | CCOC(=O)NC(CNC(=O)c1ccccn1)CC(C)C (stereo not drawn) | 10.2
62 | CN(Cc1nnc(C2CC2)n1C)C1CCN(Cc2ccccc2F)C1 (stereo not drawn) | -15.1
63 | COCCn1c2c(ccc1=O)CCN(C(=O)NC1CC1)CC2 | 1.77
64 | O=c1cc(CN2CCCC2)nc2n1CCCN(CC1CC1)C2 | -111
65 | COCCCNc1nc(CNC(=O)C2CCC2)cc(-c2ccco2)n1 | -11
66 | Cc1ccccc1C(CNc1ncnc2c1CCNC2)N(C)C (stereo not drawn) | 5.31
67 | CCC[C@@H]1CN(C(=O)c2cc(-c3cccs3)n(C)n2)C[C@H]1N(C)C | -1.84
68 | Cc1ccc(OCC(=O)N2CCN[C@H]3CS(=O)(=O)C[C@H]32)cn1 | -2.7
69 | Cn1c(Cn2cccn2)nnc1C1CCN(Cc2cccnc2)CC1 | 6.01

Row | Compound | cytotoxicity at 10 µM [%]
70 | O=C(NCCc1cccs1)C1(N2CCCCC2)Cc2ccccc2C1 | -4.86
71 | Cc1cc(C(F)(F)F)cc(=O)n1CCCn1cnnn1 | 1.16
72 | CC(C)Cc1nc(CS(C)(=O)=O)n(-c2ccccn2)n1 | 1.66
73 | CCc1c(C)nn(CCNC(=O)Cc2csc(C)n2)c1C | 0.129
74 | CCc1cc(NC(C)(C)C)nc(N2CCOCC2)n1 | 0.393
75 | COCCc1noc(-c2ccc(N[C@H]3CCCCNC3=O)nc2)n1 | 6.9
76 | Cn1ccc2c(-c3ccc(NC4CC4)nn3)ccnc21 | 10.4
77 | Cc1ccc(CN2CCCC(c3nnc(CN4CCCC4)n3C)C2)s1 (stereo not drawn) | 0.9
78 | Cc1cccc(-c2nc(CN3CCOCS3(=O)=O)c(C)o2)c1 | 2.01
79 | CN(C)CC1(O)CCN(C(=O)c2ccc(-n3cnnc3)cc2Cl)C1 (stereo not drawn) | -5.06
80 | CC(C)N1CC(C(=O)NCCc2csc(-c3ccncc3)n2)CC1=O (stereo not drawn) | -21
81 | O=C(c1cnc(COc2ccccc2)nc1O)N1CCOCC1 | 2.55
82 | CCn1nc(CC(C)C)cc1C(=O)NCCn1cccc1 | -5.94
83 | CCn1cc(CN2CCCn3nc(CNC(=O)C4CCC4)cc3C2)cn1 | -11.6
84 | Cc1[nH]c(=O)c(C#N)cc1C(=O)N1C[C@@H](CN2CCCC2)C[C@H](CO)C1 | -8.08
85 | COc1ccc(-c2cc(N)on2)cc1 | -12.8
86 | COc1ccc(CCNC(=O)CN2CCCC2c2noc(C)n2)cc1 (stereo not drawn) | 0.772
87 | Cc1ncc(C(=O)N2CCCC(n3nc(C)nc3C)C2)c(C(C)C)n1 (stereo not drawn) | -1.81
88 | CNC(=O)c1cc(C)n(-c2cccc(OC)c2)c1C | -18.1
89 | Cc1nn(-c2ccccc2)cc1C(=O)N1CCCC(n2ccnc2)C1 (stereo not drawn) | -14.4
90 | CN(C)CC1CN(Cc2coc(-c3ccccc3)n2)CCO1 (stereo not drawn) | -10.8
91 | CCn1cnnc1CNC(=O)N1CCCC1 | -3.3
92 | CCN1CCC(CNC(=O)C2(c3cccc(C)c3)CCCCC2)CC1 | -11.8

Row | Compound | cytotoxicity at 10 µM [%]
93 | c1ccc(-c2noc(CNC3CCc4ncnn4C3)n2)nc1 (stereo not drawn) | -11.7
94 | CC(C)OCC(=O)N1CCCN(Cc2ccc(C#N)cc2)CC1 | -7.41
95 | O=C(NCCCN1CCCC1)c1n[nH]c(=O)c2ccccc12 | -6.62
96 | Cn1cnc2c1CCN(CCCc1ccccc1)C2 | -1.13
97 | O=C(NCC1CCCO1)c1cc(-c2ccncc2)c2cnccc2n1 (stereo not drawn) | 1.05
98 | C[C@@H](NCc1cccc(Cl)c1)c1onc(-c2ccc(F)cc2)c1C(=O)O | 0.258
99 | Cc1nc(CN2CCn3cc(CNC(=O)C4CCC4)nc3C2)cs1 | -6.52
100 | COc1ccc(-c2cc(C3CCCNC3)ccn2)cc1 (stereo not drawn) | 0.288
101 | CCN(CC)Cc1cc(=O)n2c(n1)CN(S(=O)(=O)C1CC1)CCC2 | 6.95
102 | O=C(Cc1cccnc1)N1CCC2(CC1)CCN(C1CCOCC1)C2 | -8.16
103 | CCN1CCC2(CN(C(=O)N(C)C)CC23CCNCC3)C1=O (stereo not drawn) | 4.29
104 | COCCN1CCC2(CCN(Cc3cccs3)CC2)C1=O | 1.22
105 | Cn1cc(CN2CCC3(C2)CN(Cc2ccsc2)C3)cn1 | -11.2
106 | Cn1cc(CN2C[C@@H]3CCCO[C@@H]3[C@H](N3CCCC3=O)C2)cn1 | 1.27
107 | O=C(N[C@@H]1CN(c2ncccn2)C[C@@H]2CCCO[C@@H]21)c1ccnnc1 | 6.32
108 | CCn1nnc2c1C(COCC(=O)N(C)C)CN(Cc1ccco1)C2 (stereo not drawn) | -4.96
109 | CC(C)NC(=O)N1CCC2(CC1)NC(=O)CC2c1ccncc1 (stereo not drawn) | -2.94
110 | O=C(N[C@@H]1CN(CC2CC2)[C@@H]2CCCO[C@@H]21)c1cscn1 | -109
111 | CN(CCO)Cc1nnc(C2CCN(CC3[C@H]4CNC[C@@H]34)CC2)n1C (stereo partly drawn) | -0.517
112 | Cc1[nH]c2cc(C3CCCCN3C(=O)C3CC3)nn2c(=O)c1C (stereo not drawn) | -5.34
113 | O=C(c1ccncc1)N1C[C@H]2CC[C@@H](C1)N(C(=O)C1CCCC1)C2 | 6.77
